Experimental data: ChEMBL document CHEMBL1145058, “Hydroxyurea analogues as kinetic and mechanistic probes of the nitric oxide producing reactions of hydroxyurea and oxyhemoglobin” (J Med Chem, 2003)

Legend:
[1] = Nitrite production was measured with Sievers 280 nitric oxide analyzer chemiluminescence; assay type: ADME
Procedure, shortened: (§1)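 Oxyhemoglobin reacted with hydroxyurea derivatives at 50 mM in 0.1 M sodium phosphate, pH 7.3; nitrite and nitrate products quantified by nitric oxide analyzer chemiluminescence; n = 3.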

[2] = Apparent rate constant was determined; assay type: ADME
Procedure, shortened: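 Adult human oxyhemoglobin (70 μM in heme; also HbS) in 0.1 M sodium phosphate, pH 7.3, mixed with hydroxyurea derivative at 50 mM (5 mM for one poorly soluble analogue), 25 °C under air. UV-visible absorption recorded every 5 min for up to 12 h. Apparent first-order rate constant in min^-1 derived from the spectral kinetics; mean ± SD, n = 3.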

[3] = Nitrate production was measured with Sievers 280 nitric oxide analyzer chemiluminescence; assay type: ADME; procedure, shortened: as §1
[4] = Dissociation constant (PKa) was determined; assay type: physicochemical
[5] = Half peak chemical potential versus Ag/Agcl was determined; assay type: ADME

Structure (SMILES)	Nitrite [1] [µM]	rate constant app [2] [min⁻¹]	Nitrate [3] [µM]	pKa [4]	Ep2/2 [5] [mV]
O=C(NO)Nc1ccccc1	7.3	0.0624	26.1	10.3	433
CCN(CC)C(=O)NO	6.1	0.00226	18.5	10.8	705
COc1ccc(NC(=O)NO)cc1	–	0.00194	–	10.2	560
CCCCNC(=O)NO	2.4	0.00856	3.5	11	693

Second part, the molecule after the results:

Nitrite [1] [µM]	rate constant app [2] [min⁻¹]	Nitrate [3] [µM]	pKa [4]	Ep2/2 [5] [mV]	Structure (SMILES)
9.4	0.000754	25.1	10.7	948	NC(=O)NO [HYDROXYUREA]
0	–	0	–	–	CONC(N)=O
6.3	0.0393	7.5	9.95	588	CN(O)C(N)=O
